Test results from ChEMBL document CHEMBL1134346, “Labeling and evaluation of N-[11C]methylated quinoline-2-carboxamides as potential radioligands for visualization of peripheral benzodiazepine receptors” (J Med Chem, 2001).

Experiments:
Rattus norvegicus [1] = species on record: Rattus norvegicus; assay: Tissue (adrenal gland) distribution in Albino male CD rats after 60 minutes expressed as percent of injected dose per gram of organ.; format: ADME, organism-based; details: in vivo, 1 h
Method in brief: (§1)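 Radioligand given in saline into tail vein of male albino CD rats (225-250 g); 100-200 µCi per animal, 1-2 Ci/µmol at injection depending on radioligand. Three rats per time point were decapitated under light ether anaesthesia. Blood, plasma, brain regions and washed organs were weighed and gamma-counted. Uptake is %I.D./g tissue, mean ± SD.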

Rattus norvegicus [2] = species on record: Rattus norvegicus; assay: Tissue (cortex) distribution in Albino male CD rats after 60 minutes expressed as percent of injected dose per gram of organ.; format: ADME, organism-based; details: in vivo, 1 h; method in brief: as §1
[3] = biological target: Translocator protein (Rattus norvegicus) (UniProt P16257); assay: Tissue (liver) concentration of radioactivity at 30 min post-injection into Albino male CD rats after pretreatment with cold PK 11195.; format: functional, tissue-based
Chain of Translocator protein (Rattus norvegicus) (P16257 whole entry, looked up): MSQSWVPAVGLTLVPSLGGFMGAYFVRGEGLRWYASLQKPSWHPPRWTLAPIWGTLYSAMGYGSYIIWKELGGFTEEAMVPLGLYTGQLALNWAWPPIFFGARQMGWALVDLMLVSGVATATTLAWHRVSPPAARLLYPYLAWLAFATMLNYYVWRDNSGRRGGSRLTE
Method in brief: (§2)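 Separate groups of five rats received tail-vein PK 11195 (1.4-1.6 mg; 5 mg/kg) in 30 µL DMSO:EtOH 1:1, or vehicle alone, immediately before iv radioligand (90-170 µCi in saline, 0.9-1 Ci/µmol). Rats were decapitated at 30 min and tissues gamma-counted; values are %I.D./g.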

Rattus norvegicus [4] = species on record: Rattus norvegicus; assay: Tissue (adrenal gland) distribution in Albino male CD rats after 5 minutes expressed as percent of injected dose per gram of organ.; format: ADME, organism-based; details: in vivo; method in brief: as §1
Rattus norvegicus [5] = species on record: Rattus norvegicus; assay: Tissue (plasma) distribution in Albino male CD rats after 90 minutes expressed as percent of injected dose per gram of organ.; format: ADME, organism-based; details: in vivo, 1.5 h
Method in brief: (§3)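 Male albino CD rats (225-250 g) received the 11C-labelled radioligand in saline by tail-vein injection. Three rats per time point were decapitated under light ether anaesthesia at 5, 15, 30, 60 or 90 min. Blood was collected heparinized and plasma separated by centrifugation. The pituitary was dissected from the brain. Lung, liver (three-lobe pieces) and right deltoid muscle were sampled, washed in cold saline, gamma-counted and weighed. Results are %I.D./g.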

Rattus norvegicus [6] = species on record: Rattus norvegicus; assay: Tissue (liver) concentration of radioactivity at 30 min post-injection into Albino male CD rats with vehicle.; format: ADME, organism-based; details: in vivo, 0.5 h; method in brief: as §2
Rattus norvegicus [7] = species on record: Rattus norvegicus; assay: Tissue (cerebellum) distribution in Albino male CD rats after 30 minutes expressed as percent of injected dose per gram of organ.; format: ADME, organism-based; details: in vivo, 0.5 h; method in brief: as §1
Rattus norvegicus [8] = species on record: Rattus norvegicus; assay: Tissue (heart) distribution in Albino male CD rats after 30 minutes expressed as percent of injected dose per gram of organ.; format: ADME, organism-based; details: in vivo, 0.5 h; method in brief: as §1
Rattus norvegicus [9] = species on record: Rattus norvegicus; assay: Tissue (blood) distribution in Albino male CD rats after 15 minutes expressed as percent of injected dose per gram of organ.; format: ADME, organism-based; details: in vivo, 0.25 h; method in brief: as §1
Rattus norvegicus [10] = species on record: Rattus norvegicus; assay: Tissue (plasma) distribution in Albino male CD rats after 60 minutes expressed as percent of injected dose per gram of organ.; format: ADME, organism-based; details: in vivo, 1 h; method in brief: as §3
Rattus norvegicus [11] = species on record: Rattus norvegicus; assay: Tissue (blood) distribution in Albino male CD rats after 30 minutes expressed as percent of injected dose per gram of organ.; format: ADME, organism-based; details: in vivo, 0.5 h; method in brief: as §1
Rattus norvegicus [12] = species on record: Rattus norvegicus; assay: Tissue (testicle) distribution in Albino male CD rats after 5 minutes expressed as percent of injected dose per gram of organ.; format: ADME, organism-based; details: in vivo; method in brief: as §3
[13] = biological target: Translocator protein (Rattus norvegicus) (UniProt P16257); assay: Tissue (pituitary) concentration of radioactivity at 30 min post-injection into Albino male CD rats after pretreatment with cold PK 11195.; format: functional, tissue-based; details: Pituitary gland
Method in brief: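 Blocking study in male albino CD rats, five per group. Immediately before the 11C radioligand (in saline, i.v. tail vein), rats received 30 µL tail-vein PK 11195 (5 mg/kg; 1.4-1.6 mg) in DMSO:EtOH 1:1, or vehicle. Rats were decapitated at 30 min. Tissues were dissected, washed, gamma-counted and weighed as in the biodistribution study. Results are %I.D./g.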

Rattus norvegicus [14] = species on record: Rattus norvegicus; assay: Tissue (intestine) distribution in Albino male CD rats after 15 minutes expressed as percent of injected dose per gram of organ.; format: ADME, organism-based; details: in vivo, 0.25 h; method in brief: as §1
[15] = biological target: Translocator protein (Rattus norvegicus) (UniProt P16257); assay: Tissue (cortex) concentration of radioactivity at 30 min post-injection into Albino male CD rats after pretreatment with cold PK 11195.; format: functional; method in brief: as §2
Rattus norvegicus [16] = species on record: Rattus norvegicus; assay: Tissue (plasma) distribution in Albino male CD rats after 15 minutes expressed as percent of injected dose per gram of organ.; format: ADME, organism-based; details: in vivo, 0.25 h; method in brief: as §3
Rattus norvegicus [17] = species on record: Rattus norvegicus; assay: Tissue (blood) distribution in Albino male CD rats after 60 minutes expressed as percent of injected dose per gram of organ.; format: ADME, organism-based; details: in vivo, 1 h; method in brief: as §1
Rattus norvegicus [18] = species on record: Rattus norvegicus; assay: Tissue (lung) distribution in Albino male CD rats after 15 minutes expressed as percent of injected dose per gram of organ.; format: ADME, organism-based; details: in vivo, 0.25 h; method in brief: as §3
Rattus norvegicus [19] = species on record: Rattus norvegicus; assay: Tissue (liver) distribution in Albino male CD rats after 15 minutes expressed as percent of injected dose per gram of organ.; format: ADME, organism-based; details: in vivo, 0.25 h; method in brief: as §1
Rattus norvegicus [20] = species on record: Rattus norvegicus; assay: Tissue (cerebellum) distribution in Albino male CD rats after 90 minutes expressed as percent of injected dose per gram of organ.; format: ADME, organism-based; details: in vivo, 1.5 h; method in brief: as §1
Rattus norvegicus [21] = species on record: Rattus norvegicus; assay: Tissue (cortex) distribution in Albino male CD rats after 90 minutes expressed as percent of injected dose per gram of organ.; format: ADME, organism-based; details: in vivo, 1.5 h; method in brief: as §1
Rattus norvegicus [22] = species on record: Rattus norvegicus; assay: Tissue (pituitary) distribution in Albino male CD rats after 90 minutes expressed as percent of injected dose per gram of organ.; format: ADME, organism-based, Pituitary gland; details: in vivo, 1.5 h; method in brief: as §3
Rattus norvegicus [23] = species on record: Rattus norvegicus; assay: Tissue (cortex) distribution in Albino male CD rats after 15 minutes expressed as percent of injected dose per gram of organ.; format: ADME, organism-based; details: in vivo, 0.25 h; method in brief: as §1
Rattus norvegicus [24] = species on record: Rattus norvegicus; assay: Tissue (muscle) distribution in Albino male CD rats after 30 minutes expressed as percent of injected dose per gram of organ.; format: ADME, organism-based; details: in vivo, 0.5 h; method in brief: as §3
Rattus norvegicus [25] = species on record: Rattus norvegicus; assay: Tissue (kidney) distribution in Albino male CD rats after 15 minutes expressed as percent of injected dose per gram of organ.; format: ADME, organism-based; details: in vivo, 0.25 h; method in brief: as §1
Rattus norvegicus [26] = species on record: Rattus norvegicus; assay: Tissue (cerebellum) distribution in Albino male CD rats after 60 minutes expressed as percent of injected dose per gram of organ.; format: ADME, organism-based; details: in vivo, 1 h; method in brief: as §1
Rattus norvegicus [27] = species on record: Rattus norvegicus; assay: Tissue (pituitary) distribution in Albino male CD rats after 5 minutes expressed as percent of injected dose per gram of organ.; format: ADME, organism-based, Pituitary gland; details: in vivo; method in brief: as §3
Rattus norvegicus [28] = species on record: Rattus norvegicus; assay: Tissue (intestine) distribution in Albino male CD rats after 30 minutes expressed as percent of injected dose per gram of organ.; format: ADME, organism-based; details: in vivo, 0.5 h; method in brief: as §1
Rattus norvegicus [29] = species on record: Rattus norvegicus; assay: Tissue (heart) distribution in Albino male CD rats after 60 minutes expressed as percent of injected dose per gram of organ.; format: ADME, organism-based; details: in vivo, 1 h; method in brief: as §1
Rattus norvegicus [30] = species on record: Rattus norvegicus; assay: Tissue (kidney) distribution in Albino male CD rats after 5 minutes expressed as percent of injected dose per gram of organ.; format: ADME, organism-based; details: in vivo; method in brief: as §1
Rattus norvegicus [31] = species on record: Rattus norvegicus; assay: Tissue (cortex) concentration of radioactivity at 30 min post-injection into Albino male CD rats with vehicle.; format: ADME, organism-based; details: in vivo, 0.5 h; method in brief: as §2
[32] = biological target: Translocator protein (Rattus norvegicus) (UniProt P16257); assay: Tissue (adrenal gland) concentration of radioactivity at 30 min post-injection into Albino male CD rats after pretreatment with cold PK 11195.; format: functional, tissue-based; method in brief: as §2
Rattus norvegicus [33] = species on record: Rattus norvegicus; assay: Tissue (spleen) distribution in Albino male CD rats after 60 minutes expressed as percent of injected dose per gram of organ.; format: ADME, organism-based; details: in vivo, 1 h
Rattus norvegicus [34] = species on record: Rattus norvegicus; assay: Tissue (liver) distribution in Albino male CD rats after 30 minutes expressed as percent of injected dose per gram of organ.; format: ADME, organism-based; details: in vivo, 0.5 h; method in brief: as §3
Rattus norvegicus [35] = species on record: Rattus norvegicus; assay: Tissue (pituitary) distribution in Albino male CD rats after 15 minutes expressed as percent of injected dose per gram of organ.; format: ADME, organism-based, Pituitary gland; details: in vivo, 0.25 h; method in brief: as §3
Rattus norvegicus [36] = species on record: Rattus norvegicus; assay: Tissue (heart) distribution in Albino male CD rats after 5 minutes expressed as percent of injected dose per gram of organ.; format: ADME, organism-based; details: in vivo; method in brief: as §1
Rattus norvegicus [37] = species on record: Rattus norvegicus; assay: Tissue (testicle) distribution in Albino male CD rats after 60 minutes expressed as percent of injected dose per gram of organ.; format: ADME, organism-based; details: in vivo, 1 h; method in brief: as §3
Rattus norvegicus [38] = species on record: Rattus norvegicus; assay: Tissue (blood) distribution in Albino male CD rats after 90 minutes expressed as percent of injected dose per gram of organ.; format: ADME, organism-based; details: in vivo, 1.5 h; method in brief: as §1
Rattus norvegicus [39] = species on record: Rattus norvegicus; assay: Tissue (liver) distribution in Albino male CD rats after 5 minutes expressed as percent of injected dose per gram of organ.; format: ADME, organism-based; details: in vivo; method in brief: as §3
Rattus norvegicus [40] = species on record: Rattus norvegicus; assay: Tissue (kidney) distribution in Albino male CD rats after 60 minutes expressed as percent of injected dose per gram of organ.; format: ADME, organism-based; details: in vivo, 1 h; method in brief: as §1

CCC(C)N(C)C(=O)c1nc2ccccc2c(-c2ccccc2F)c1C (stereo not given)
I.D./g (Rattus norvegicus [1]): 2.85% | I.D./g (Rattus norvegicus [2]): 0.07% | I.D./g [3]: < 0.45% | I.D./g (Rattus norvegicus [4]): 1.12% | I.D./g (Rattus norvegicus [5]): 0.04% | I.D./g (Rattus norvegicus [6]): 0.35% | I.D./g (Rattus norvegicus [7]): 0.09% | I.D./g (Rattus norvegicus [8]): 0.73% | I.D./g (Rattus norvegicus [9]): 0.14% | I.D./g (Rattus norvegicus [10]): 0.06% | I.D./g (Rattus norvegicus [11]): 0.11% | I.D./g (Rattus norvegicus [12]): 0.04% | I.D./g [13]: > 0.06% | I.D./g (Rattus norvegicus [14]): 0.37% | I.D./g [15]: < 0.02% | I.D./g (Rattus norvegicus [16]): 0.09% | I.D./g (Rattus norvegicus [17]): 0.08% | I.D./g (Rattus norvegicus [18]): 2.25% | I.D./g (Rattus norvegicus [19]): 0.69% | I.D./g (Rattus norvegicus [20]): 0.06% | I.D./g (Rattus norvegicus [21]): 0.06% | I.D./g (Rattus norvegicus [22]): 0.15% | I.D./g (Rattus norvegicus [23]): 0.11% | I.D./g (Rattus norvegicus [24]): 0.1% | I.D./g (Rattus norvegicus [25]): 0.73% | I.D./g (Rattus norvegicus [26]): 0.07% | I.D./g (Rattus norvegicus [27]): 0.16% | I.D./g (Rattus norvegicus [28]): 0.31% | I.D./g (Rattus norvegicus [29]): 0.6% | I.D./g (Rattus norvegicus [30]): 0.41% | I.D./g (Rattus norvegicus [31]): 0.05% | I.D./g [32]: < 0.78% | I.D./g (Rattus norvegicus [33]): 0.65% | I.D./g (Rattus norvegicus [34]): 0.55% | I.D./g (Rattus norvegicus [35]): 0.27% | I.D./g (Rattus norvegicus [36]): 0.68% | I.D./g (Rattus norvegicus [37]): 0.09% | I.D./g (Rattus norvegicus [38]): 0.05% | I.D./g (Rattus norvegicus [39]): 0.41% | I.D./g (Rattus norvegicus [40]): 0.51%
